Experimental data reported in ChEMBL document CHEMBL1143036, “Potential anti-inflammatory actions of the elmiric (lipoamino) acids” (2007).
Active and inactive are the calls of the source. The calls are words filed in the database; no cut-off is given here.

Assays:
RAW264.7 [1] = experiment: Antiproliferative activity against LPS-induced mouse RAW264.7 cells assessed as number of cells at 1 uM after 48 hrs; assay type: functional
Method in brief: (§1)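 RAW264.7 mouse macrophages were seeded at 500 cells/well and held 24 h at 37°C in 5% CO2. Compound was added (n=4 wells), then LPS solution (1 ug/ml) 1 h later, followed by 48 h incubation. Cell number was read as ATP luminescence (CellTiter-Glo), which is linear with cell count. Values are four-well means, […].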

RAW264.7 [2] = experiment: Antiproliferative activity against LPS-induced mouse RAW264.7 cells assessed as number of cells at 0.1 uM after 48 hrs; assay type: functional; method in brief: as §1
RAW264.7 [3] = experiment: Antiproliferative activity against LPS-induced mouse RAW264.7 cells assessed as number of cells at 10 uM after 48 hrs; assay type: functional; method in brief: as §1
RAW264.7 [4] = experiment: Effect on iPGJ2 level in LPS-induced mouse RAW264.7 cells at 10 uM by ELISA; assay type: functional
Method in brief: (§2)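 RAW cells were seeded at 20,000/well and cultured 20 h at 37°C in 5% CO2, then washed and placed in serum-free RPMI. Compounds were added in DMSO at 1 or 10 uM final (N=3). LPS solution (1 ug/ml) was added 30 min later, with a further 2 h incubation. Centrifuged media were assayed by enzyme immunoassay for immunoreactive PGE and PGJ2 (pg/ml); the ratio is iPGJ/iPGE.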

RAW264.7 [5] = experiment: Ratio of iPGJ2 to iPGE in LPS-induced mouse RAW264.7 cells at 10 uM by ELISA; assay type: functional; method in brief: as §2
RAW264.7 [6] = experiment: Effect on iPGE2 level in LPS-induced mouse RAW264.7 cells at 10 uM by ELISA; assay type: functional; method in brief: as §2
RAW264.7 [7] = experiment: Effect on iPGE2 level in LPS-induced mouse RAW264.7 cells at 1 uM by ELISA; assay type: functional; method in brief: as §2
RAW264.7 [8] = experiment: Ratio of iPGJ2 to iPGE in LPS-induced mouse RAW264.7 cells at 1 uM by ELISA; assay type: functional; method in brief: as §2
RAW264.7 [9] = experiment: Effect on iPGJ2 level in LPS-induced mouse RAW264.7 cells at 1 uM by ELISA; assay type: functional; method in brief: as §2
Mus musculus [10] = experiment: Reduction of phorbol ester-induced ear edema in CD1 mouse assessed as ear thickness; assay type: functional, organism-based
Mus musculus [11] = experiment: Reduction of phorbol ester-induced ear edema in CD1 mouse assessed as ear thickness at 200 ug/ear; assay type: functional; set-up: scale not given: the % may be the effect or the level left
Method in brief: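 Male CD-1 mice (34–40 g), topically dosed at 200 ug/ear in 10 ul acetone on the ipsilateral ear, with acetone alone on the contralateral ear. Phorbol ester was the edema inducer. Ear thickness was read by digital micrometer and expressed as the ipsilateral minus contralateral difference in microns. N = 8; paired t-test against vehicle.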

Structure (SMILES) | Cell number (RAW264.7 [1]) | Activity (RAW264.7 [2]) | Cell number (RAW264.7 [3]) | Activity (RAW264.7 [4]) | Ratio (RAW264.7 [5]) | Activity (RAW264.7 [6]) | Activity (RAW264.7 [7]) | Ratio (RAW264.7 [8]) | Activity (RAW264.7 [9]) | Activity (Mus musculus [10]) | Activity (Mus musculus [11])
CCCCC/C=C\C/C=C\CCCCCCCCCC(=O)NCC(=O)O | 5738 | 2945 | 609 |  |  |  |  |  |  |  | 
CCCCC/C=C\C/C=C\CCCCCCCCCC(=O)N[C@@H](C)C(=O)O | 4397 | 3641 | 605 |  |  |  |  |  |  |  | 
CCCCC/C=C\C/C=C\C/C=C\C/C=C\CCCCCC(=O)NCC(=O)O | 5310 | 5131 | 3574 |  |  |  |  |  |  |  | 
CCCCC/C=C\C/C=C\CCCCCCCC(=O)N[C@@H](C)C(=O)O | 4233 | 3955 | 621 |  |  |  |  |  |  |  | 
CCCCCCCCCCCCCCCC(=O)N[C@H](C)C(=O)O |  |  |  | 3079 pg/mL | 9 | 319 pg/mL | 256 pg/mL | 1 | 281 pg/mL |  | 
CCCCCCCC/C=C\CCCCCCCC(=O)NCC(=O)O [OLEOYL GLYCINE] | 5557 | 5172 | 425 |  |  |  |  |  |  |  | 
O=C1CCN(c2ccccc2)N1 |  |  |  |  |  |  |  |  |  | inactive | 
CCCCC/C=C\C/C=C\C/C=C\CCCCC(=O)NCC(=O)O | 5700 | 5435 | 6602 | 80205 pg/mL | 277 | 289 pg/mL | 127 pg/mL | 39 | 5040 pg/mL |  | 
COc1ccc2cc([C@H](C)C(=O)O)ccc2c1 [NAPROXEN] |  |  |  | 70 pg/mL | 1 | 75 pg/mL |  |  |  |  | 
CCCCC/C=C\C/C=C\C/C=C\C/C=C\CCCC(=O)N[C@@H](C)C(=O)O | 4735 | 4781 | 2110 | 41059 pg/mL | 62 | 652 pg/mL | 241 pg/mL | 9 | 2345 pg/mL |  | 
CCCCC/C=C\C/C=C\C/C=C\C/C=C\CCCC(=O)NCC(=O)O [ARACHIDONOYL GLYCINE] | 6156 | 5630 | 591 | 97830 pg/mL | 229 | 425 pg/mL | 273 pg/mL | 147 | 40407 pg/mL |  | 40%
CCCCC/C=C\C/C=C\C/C=C\CCCCC(=O)N[C@@H](C)C(=O)O | 4557 | 4247 | 2696 |  |  |  |  |  |  |  | 
CCCCCCCC/C=C\CCCCCCCC(=O)N[C@@H](C)C(=O)O | 4533 | 3637 | 422 |  |  |  |  |  |  |  | 
CCCCC/C=C\C/C=C\C/C=C\C/C=C\CCCC(=O)N[C@H](C)C(=O)O |  |  |  | 28224 pg/mL | 104 | 269 pg/mL | 124 pg/mL | 12 | 1496 pg/mL |  | 
CCCCCCCCCCCCCCCCCC(=O)NCC(=O)O |  |  |  | 159 pg/mL | 1 | 126 pg/mL | 121 pg/mL | 1 | 201 pg/mL |  | 
CCCCC/C=C\C/C=C\C/C=C\CCCCCCC(=O)N[C@@H](C)C(=O)O | 4680 | 4326 | 637 |  |  |  |  |  |  |  | 
CCCCCCCCCCCCCCCC(=O)NCC(=O)O [PALMITOYL GLYCINE] | 5524 | 5120 | 5108 | 401 pg/mL | 3 | 128 pg/mL | 103 pg/mL | 2 | 219 pg/mL |  | 
CCCCC/C=C\C/C=C\C/C=C\CCCCCCC(=O)NCC(=O)O | 5563 | 5486 | 647 |  |  |  |  |  |  |  | 
CCCCCCCCCCCCCCCC(=O)N[C@@H](C)C(=O)O | 4670 | 4541 | 432 |  | 17 | 232 pg/mL | 251 pg/mL | 1 | 261 pg/mL |  | 
CCCCC/C=C\C/C=C\C/C=C\C/C=C\CCCCCC(=O)N[C@@H](C)C(=O)O | 4415 | 4668 | 618 |  |  |  |  |  |  |  | 
CCCCC/C=C\C/C=C\CCCCCCCC(=O)NCC(=O)O [LINOLEOYL GLYCINE] | 4595 | 5979 | 713 |  |  |  |  |  |  |  | 
